Measurements published in ChEMBL document CHEMBL1152467, “Pharmacokinetics and pharmacodynamics of piperaquine in a murine malaria model” (Antimicrob Agents Chemother, 2008).
Active and inactive are the calls of the source. The rule behind the calls is not given here.

Legend:
Plasmodium berghei [1] = test: Antiparasitic activity as parasitaemia against Plasmodium berghei ANKA infected Swiss mice (Mus musculus) at 30 mg/kg intraperitoneal dose 64 hrs post infection; format: functional
Outline: (§1)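 Male Swiss mice were infected i.p. with 10^7 P. berghei ANKA-parasitized erythrocytes. At 64 h (3-5% parasitemia) they received a single i.p. dose of piperaquine phosphate suspension: 300, 900 or 2,700 μg in 100 μl (about 10, 30, 90 mg/kg). Parasitemia came from May-Grünwald Giemsa tail-blood thin films, counting 30-100 fields (detection limit about 0.002%). Groups had 13-14 mice; controls had 8.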

Plasmodium berghei [2] = test: Antiparasitic activity as reduced parasitaemia after 36 hrs against Plasmodium berghei ANKA infected Swiss mice (Mus musculus) at 30 mg/kg intraperitoneal dosed 64 hrs post infection; format: functional; outline: as §1
Plasmodium berghei [3] = test: Antiparasitic activity as reduced parasitaemia after 36 hrs against Plasmodium berghei ANKA infected Swiss mice (Mus musculus) at 10 mg/kg intraperitoneal dosed 64 hrs post infection; format: functional
Outline: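 Male Swiss mice (5–6 weeks) infected i.p. with 10^7 P. berghei ANKA-parasitized erythrocytes from BALB/c donor blood diluted in citrate-phosphate-dextrose. Single i.p. dose given at 64 h, suspended in 50% glycerol/30% phosphate buffer pH 7.1/20% polysorbate 80, 100 µl. n = 14; vehicle controls n = 8. Parasitemia counted on methanol-fixed, May-Grünwald Giemsa tail-vein smears, expressed as fold decline from predose level.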

Plasmodium berghei [4] = test: Antiparasitic activity as reduced parasitaemia at day 22-30 against Plasmodium berghei ANKA infected Swiss mice (Mus musculus) at 30 mg/kg intraperitoneal dose 64 hrs post infection; format: functional; parameters: scale not given: the % may be the effect or the level left; outline: as §1
Plasmodium berghei [5] = test: Antiparasitic activity as median survival time after 30 days against Plasmodium berghei ANKA infected Swiss mice (Mus musculus) at 30 mg/kg intraperitoneal dose 64 hrs post infection; format: functional
Outline: (§2)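 Male Swiss mice (5–6 weeks) inoculated i.p. with 10^7 P. berghei ANKA-parasitized erythrocytes. At 64 h (3–5% parasitemia), each received a single i.p. 100 μl PQP suspension in 50% glycerol, 30% phosphate buffer (pH 7.1) and 20% polysorbate 80. Parasitemia was followed on tail-vein Giemsa smears. Mice were euthanized at >40% parasitemia or >10% weight loss within 24 h. Groups of 14 treated, 8 controls.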

Plasmodium berghei [6] = test: Antiparasitic activity as parasitaemia at day 16 against Plasmodium berghei ANKA infected Swiss mice (Mus musculus) at 90 mg/kg intraperitoneal dose 64 hrs post infection; format: functional; outline: as §1
Plasmodium berghei [7] = test: Antiparasitic activity as mean parasitaemia after 22 days against Plasmodium berghei ANKA infected Swiss mice (Mus musculus) at 30 mg/kg intraperitoneal dose 64 hrs post infection; format: functional; outline: as §1
Plasmodium berghei [8] = test: Antiparasitic activity as median survival time against Plasmodium berghei ANKA infected Swiss mice (Mus musculus) at 10 mg/kg intraperitoneal dose 64 hrs post infection; format: functional; outline: as §2
Plasmodium berghei [9] = test: Antiparasitic activity as parasitaemia at day 60 against Plasmodium berghei ANKA infected Swiss mice (Mus musculus) at 90 mg/kg intraperitoneal dose 64 hrs post infection; format: functional; outline: as §1
Plasmodium berghei [10] = test: Antiparasitic activity as parasitaemia after 4 days against Plasmodium berghei ANKA infected Swiss mice (Mus musculus) at 90 mg/kg intraperitoneal dose; format: functional; outline: as §1
Plasmodium berghei [11] = test: Antiparasitic activity as peripheral parasitaemia 2 weeks after day 60 reinfection against Plasmodium berghei ANKA infected Swiss mice (Mus musculus) at 90 mg/kg intraperitoneal dose 64 hrs post infection; format: functional
Outline: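 Swiss mice given a single i.p. 90 mg/kg piperaquine phosphate 64 h after P. berghei ANKA infection were reinoculated i.p. with 10^7 parasitized erythrocytes on day 60. Age-matched previously uninfected mice (untreated, vehicle, or drug on day 0) were inoculated alongside. Parasitemia was read daily from Giemsa-stained tail-blood films for 2 weeks.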

Plasmodium berghei [12] = test: Antiparasitic activity as parasitaemia against Plasmodium berghei ANKA infected Swiss mice (Mus musculus) at 10 mg/kg intraperitoneal dose 64 hrs post infection; format: functional; outline: as §1
Plasmodium berghei [13] = test: Antiparasitic activity as reduced parasitaemia against Plasmodium berghei ANKA infected Swiss mice (Mus musculus) at 10 mg/kg intraperitoneal dose 64 hrs post infection; format: functional, organism-based; parameters: dose 10 mg/kg; outline: as §1
Plasmodium berghei [14] = test: Antiparasitic activity as reduced parasitaemia against Plasmodium berghei ANKA infected Swiss mice (Mus musculus) at 30 mg/kg intraperitoneal dose 64 hrs post infection; format: functional, organism-based; parameters: dose 30 mg/kg; outline: as §1
Plasmodium berghei [15] = test: Antiparasitic activity as reduced parasitaemia against Plasmodium berghei ANKA infected Swiss mice (Mus musculus) at 90 mg/kg intraperitoneal dose 64 hrs post infection; format: functional, organism-based; parameters: dose 90 mg/kg; outline: as §1
Plasmodium berghei [16] = test: Antiparasitic activity as reduced parasitaemia after 24 hrs against Plasmodium berghei ANKA infected Swiss mice (Mus musculus) at 30 mg/kg intraperitoneal dose 64 hrs post infection; format: functional, organism-based; parameters: dose 30 mg/kg; outline: as §1
Plasmodium berghei [17] = test: Antiparasitic activity as reduced parasitaemia at day 3 against Plasmodium berghei ANKA infected Swiss mice (Mus musculus) at 30 mg/kg intraperitoneal dose 64 hrs post infection; format: functional, organism-based; parameters: dose 30 mg/kg; outline: as §1
[18] = Plasma concentration in Swiss mice (Mus musculus) infected with Plasmodium berghei ANKA at 90 mg/kg, intraperitoneally administered 64 hrs after infection measured after 2 hrs; format: ADME, organism-based; parameters: dose 90 mg/kg, route intraperitoneal; details: ip
Outline: (§3)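 P. berghei ANKA-infected male Swiss mice (10^7 parasitized erythrocytes i.p.) got one i.p. dose of 2,700 μg piperaquine phosphate (about 90 mg/kg) in glycerol/phosphate buffer/polysorbate 80 suspension, 64 h post-inoculation. Cardiac blood was drawn from 5 mice per time point, 0 h to […]. Plasma piperaquine was measured by HPLC, with concentrations normalized to 90 mg/kg. Noncompartmental and two-compartment fits (1/y2 weighting) used group means.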

[19] = Plasma concentration in Swiss mice (Mus musculus) infected with Plasmodium berghei ANKA at 90 mg/kg, intraperitoneally administered 64 hrs after infection measured after 36 hrs; format: ADME, organism-based; parameters: dose 90 mg/kg, route intraperitoneal; details: ip; outline: as §3
[20] = Half life in healthy Swiss mouse at 90 mg/kg, ip; format: ADME, organism-based; parameters: dose 90 mg/kg, route intraperitoneal; details: in vivo
Outline: (§4)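 Uninfected male Swiss mice (6 weeks old) received a single i.p. dose of 2,700 μg piperaquine phosphate suspension (about 90 mg/kg). Cardiac-puncture blood was collected under pentobarbitone from n = 5 per time, 0 h to 25 days. Lithium heparin plasma was assayed by HPLC and normalized to a 90 mg/kg dose. Mean profiles were analysed noncompartmentally and by a two-compartment model (1/y2 weighting).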

[21] = AUC in healthy Swiss mouse at 90 mg/kg, ip; format: ADME, organism-based; parameters: dose 90 mg/kg, route intraperitoneal; details: plasma; outline: as §4
[22] = Apparent clearance in healthy Swiss mouse at 90 mg/kg, ip; format: ADME, organism-based; parameters: dose 90 mg/kg, route intraperitoneal; details: in vivo; outline: as §4
Mus musculus [23] = test: Apparent volume of distribution in healthy Swiss mouse at 90 mg/kg, ip; format: ADME, organism-based; parameters: dose 90 mg/kg, route intraperitoneal; details: in vivo; outline: as §4
[24] = Initial half life in healthy Swiss mouse at 90 mg/kg, ip by two compartment model assay; format: ADME, organism-based; parameters: dose 90 mg/kg, route intraperitoneal; details: in vivo, read-out: alphat1/2 (converted); outline: as §4
[25] = Terminal half life in healthy Swiss mouse at 90 mg/kg, ip by two compartment model assay; format: ADME, organism-based; parameters: dose 90 mg/kg, route intraperitoneal; details: in vivo, read-out: beta t1/2 (converted); outline: as §4
[26] = Half life in Swiss mice (Mus musculus) infected with Plasmodium berghei ANKA at 90 mg/kg, intraperitoneally administered 64 hrs after infection; format: ADME, organism-based; parameters: dose 90 mg/kg, route intraperitoneal; details: in vivo, ip; outline: as §3
[27] = AUC in Swiss mice (Mus musculus) infected with Plasmodium berghei ANKA at 90 mg/kg, intraperitoneally administered 64 hrs after infection; format: ADME, organism-based; parameters: dose 90 mg/kg, route intraperitoneal; details: plasma, ip; outline: as §3
[28] = Apparent clearance in Swiss mice (Mus musculus) infected with Plasmodium berghei ANKA at 90 mg/kg, intraperitoneally administered 64 hrs after infection; format: ADME, organism-based; parameters: dose 90 mg/kg, route intraperitoneal; details: in vivo, ip; outline: as §3
Mus musculus [29] = test: Apparent volume of distribution in Swiss mice (Mus musculus) infected with Plasmodium berghei ANKA at 90 mg/kg, intraperitoneally administered 64 hrs after infection; format: ADME, organism-based; parameters: dose 90 mg/kg, route intraperitoneal; details: in vivo, ip; outline: as §3
[30] = Initial half life in Swiss mice (Mus musculus) infected with Plasmodium berghei ANKA at 90 mg/kg, intraperitoneally by two compartment model assay; format: ADME, organism-based; parameters: dose 90 mg/kg, route intraperitoneal; details: in vivo, ip, read-out: alphat1/2 (converted); outline: as §3
[31] = Terminal half life in Swiss mice (Mus musculus) infected with Plasmodium berghei ANKA at 90 mg/kg, intraperitoneally by two compartment model assay; format: ADME, organism-based; parameters: dose 90 mg/kg, route intraperitoneal; details: in vivo, ip, read-out: beta t1/2 (converted); outline: as §3
Mus musculus [32] = test: Plasma concentration in Swiss mice (Mus musculus) infected with Plasmodium berghei ANKA at 90 mg/kg, intraperitoneally administered 64 hrs after infection measured after 2 to 7 days; format: ADME, organism-based; parameters: dose 90 mg/kg, route intraperitoneal; details: in vivo, ip; outline: as §3
Plasmodium berghei [33] = test: Antiparasitic activity as parasitaemia after 36 hrs against Plasmodium berghei ANKA infected Swiss mice (Mus musculus) at 90 mg/kg intraperitoneal dose 64 hrs post infection; format: functional; outline: as §1
[34] = Plasma concentration in Swiss mice (Mus musculus) infected with Plasmodium berghei ANKA at 90 mg/kg, intraperitoneally administered 64 hrs after infection measured after 30 days; format: ADME, organism-based; parameters: dose 90 mg/kg, route intraperitoneal; details: ip; outline: as §3
[35] = Plasma concentration in Swiss mice (Mus musculus) infected with Plasmodium berghei ANKA at 90 mg/kg, intraperitoneally administered 64 hrs after infection measured after 60 days; format: ADME, organism-based; parameters: dose 90 mg/kg, route intraperitoneal; details: ip; outline: as §3
[36] = Terminal half life in adult human; format: ADME, organism-based; details: in vivo, read-out: beta t1/2 (converted)
[37] = Terminal half life in human children; format: ADME, organism-based; details: in vivo, read-out: beta t1/2 (converted)
Plasmodium berghei [38] = test: Antiparasitic activity as survival at day 30 against Plasmodium berghei ANKA infected Swiss mice (Mus musculus) at 30 mg/kg intraperitoneal dose 64 hrs post infection; format: functional; outline: as §2
Plasmodium berghei [39] = test: Antiparasitic activity as survival at day 30 against Plasmodium berghei ANKA infected Swiss mice (Mus musculus) at 10 mg/kg intraperitoneal dose 64 hrs post infection; format: functional; outline: as §2
[40] = Toxicity in mouse; format: organism-based; details: in vivo
Plasmodium berghei [41] = test: Antiparasitic activity as survival at day 30 against Plasmodium berghei ANKA infected Swiss mice (Mus musculus) at 20-30 mg/kg intraperitoneal dose 64 hrs post infection; format: functional
Plasmodium berghei [42] = test: Antimalarial activity against chloroquine-sensitive Plasmodium berghei by Peters 4 day test; details: 96 h

## C[C@H]1[C@@H](O)O[C@@H]2O[C@@]3(C)CC[C@H]4[C@H](C)CC[C@@H]1[C@@]24OO3 [ARTENIMOL]
Plasmodium berghei [1]
  Activity: 4.6%
Plasmodium berghei [2]
  fold change (FC): 11.9

## Clc1ccc2c(N3CCN(CCCN4CCN(c5ccnc6cc(Cl)ccc56)CC4)CC3)ccnc2c1.O=P(O)(O)O [PIPERAQUINE PHOSPHATE]
Plasmodium berghei [3]
  fold change (FC): 12.8
Plasmodium berghei [4]
  Activity: 0.1%
Plasmodium berghei [5]
  Activity: 54 days
Plasmodium berghei [6]
  Activity: 1.8%
Plasmodium berghei [7]
  Activity: 11%
Plasmodium berghei [8]
  Activity: 10 days
Plasmodium berghei [9]
  Activity: < 0.1%
Plasmodium berghei [10]
  Activity: >10%
Plasmodium berghei [11]
  Activity: <1%
Plasmodium berghei [12]
  Activity: 1.5%

## Clc1ccc2c(N3CCN(CCCN4CCN(c5ccnc6cc(Cl)ccc56)CC4)CC3)ccnc2c1
Plasmodium berghei [13]
  Activity: Active
Plasmodium berghei [14]
  Activity: Active
Plasmodium berghei [15]
  Activity: Active
Plasmodium berghei [16]
  Activity: Active
Plasmodium berghei [17]
  Activity: Active

## Clc1ccc2c(N3CCN(CCCN4CCN(c5ccnc6cc(Cl)ccc56)CC4)CC3)ccnc2c1 [PIPERAQUINE]
[18]
  concentration at 2 h: 250 ng/mL
[19]
  concentration at 36 h: 45 ng/mL
[20]
  half-life: 17.8 days
[21]
  AUC: 33500 ng·h/mL
[22]
  CL/F: 25.8 mL/min/kg
Mus musculus [23]
  Vd: 956 L/kg
[24]
  half-life: 0.59 days
[25]
  half-life: 20.7 days
[26]
  half-life: 16.1 days
[27]
  AUC at 64 h: 27300 ng·h/mL
[28]
  CL/F: 31.7 mL/min/kg
Mus musculus [29]
  Vd: 1059 L/kg
[30]
  half-life: 0.35 days
[31]
  half-life: 15.4 days
Mus musculus [32]
  Cp: 20 ng/mL
Plasmodium berghei [33]
  Activity: 0.002%
[34]
  concentration at 720 h: > 10 ng/mL
[35]
  concentration at 1440 h: 3 ng/mL
[36]
  half-life: 23 days
[37]
  half-life: 14 days
Plasmodium berghei [38]
  Activity: 70%
Plasmodium berghei [39]
  Activity: 0%
[40]
  LD50: 1100 mg/kg
Plasmodium berghei [41]
  Activity: 50%
Plasmodium berghei [42]
  ED50: 4.5 mg/kg
